Test results reported in ChEMBL document CHEMBL1150836, “Bioactive constituents of the roots of Cynanchum atratum” (2001).
In brackets after ≈: the same amount, converted by molar mass.

Columns and labels:
RAW264.7 [1] = experiment: Antiinflammatory activity in LPS-stimulated mouse RAW264.7 cells assessed as inhibition of TNFalpha formation at 30 uM pretreated 1 hr before LPS challenge measured after 24 hrs by enzyme immunoassay; assay type: functional
Method in brief: (§1)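 RAW 264.7 cells, 2 × 10⁵ per well in DMEM with 5% FCS and penicillin/streptomycin, adhered overnight. Pretreated 1 h at 37 °C with drug (0.5% DMSO vehicle; dexamethasone reference), then LPS (E. coli 0111:B4) 1 μg/mL for 24 h. TNF-α in the collected medium, stored at −70 °C, quantified by EIA kit.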

N9 [2] = experiment: Antiinflammatory activity in LPS/IFN-gamma-stimulated mouse N9 cells assessed as inhibition of TNFalpha formation at 30 uM pretreated 1 hr before LPS/IFNgamma challenge measured after 24 hrs by enzyme immunoassay
RAW264.7 [3] = experiment: Antiinflammatory activity in LPS-stimulated mouse RAW264.7 cells assessed as inhibition of TNFalpha formation at 10 uM pretreated 1 hr before LPS challenge measured after 24 hrs by enzyme immunoassay; assay type: functional; method in brief: as §1
N9 [4] = experiment: Antiinflammatory activity in LPS/IFN-gamma-stimulated mouse N9 cells assessed as inhibition of TNFalpha formation at 10 uM pretreated 1 hr before LPS/IFNgamma challenge measured after 24 hrs by enzyme immunoassay
[5] = Cytotoxicity against mouse 212 cells after 6 days by MTT assay; assay type: functional; conditions: 144 h, read-out: ED50 (the source's name)
Method in brief: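 Ha-ras-transformed NIH/3T3 line (212), kept in MEM alpha with 10% calf serum and antibiotics. Assay medium had 10 mM HEPES pH 7.3. (1–3) × 10³ cells seeded, attached 6 h, then exposed to a range of drug concentrations for 6 days at 37 °C. MTT 4 h, DMSO solubilisation, A550.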

T-24 = experiment: Cytotoxicity against human T24 cells after 6 days by MTT assay; assay type: functional; conditions: T-24, 144 h, read-out: ED50 (the source's name)
Method in brief: (§2)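 Cells grown in DMEM with 10% FBS, 2 mM glutamine and penicillin/streptomycin. (1–3) × 10³ cells seeded per well, attached 6 h, then given fresh medium with 10 mM HEPES pH 7.3 and a range of drug concentrations at 37 °C, CO₂, for 6 days. MTT (1 mg/mL in PBS) added for 4 h, formazan dissolved in DMSO, absorbance read at 550 nm.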

Ca-Ski = experiment: Cytotoxicity against human CaSki cells after 6 days by MTT assay; assay type: functional; conditions: 144 h, read-out: ED50 (the source's name); method in brief: as §2
SiHa = experiment: Cytotoxicity against human SiHa cells after 6 days by MTT assay; assay type: functional; conditions: 144 h, read-out: ED50 (the source's name); method in brief: as §2
HT-3 = experiment: Cytotoxicity against human HT3 cells after 6 days by MTT assay; assay type: functional; conditions: HT-3, 144 h, read-out: ED50 (the source's name); method in brief: as §2
[6] = Cytotoxicity against human PLC/PRF/5 cells after 6 days by MTT assay; assay type: functional; conditions: PLC-PRF-5, 144 h, read-out: ED50 (the source's name); method in brief: as §2

Row | SMILES | inhibition at 30 µM (RAW264.7 [1]) | inhibition at 30 µM (N9 [2]) | inhibition at 10 µM (RAW264.7 [3]) | inhibition at 10 µM (N9 [4]) | EC50 [5] | also measured
1 | CC(=O)c1ccc(O)c(O)c1 | -29.2% | -21.5% | – | – | – | –
2 | CO[C@@H]1[C@@H](O)[C@H](O[C@H]2CC[C@@]3(C)C(=CC[C@@H]4C(=O)O[C@@H]5CO[C@]6(C)OC=C(CC[C@@H]43)[C@H]56)C2)O[C@H](C)[C@H]1O | – | – | 29.5% | 3.2% | – | –
3 | C[C@@H]1C[C@H]2[C@@H]3CCC4=CC(=O)C=C[C@]4(C)[C@@]3(F)[C@@H](O)C[C@]2(C)[C@@]1(O)C(=O)CO [DEXAMETHASONE] | – | – | 49.9% | 82% | – | –
4 | CO[C@@H]1[C@@H](O)[C@H](O[C@H]2CC[C@@]3(C)C(=CC[C@@H]4C(=O)O[C@@H]5CO[C@]6(C)OC=C(CC[C@@H]43)[C@H]56)C2)O[C@H](C)[C@H]1O[C@H]1C[C@H](OC)[C@@H](O[C@H]2C[C@H](OC)[C@H](O)[C@@H](C)O2)[C@H](C)O1 | 33.7% | 30.9% | – | – | 0.96 µg/mL (≈ 1.19 µM) | –
5 | CO[C@@H]1[C@@H](O)[C@H](O[C@H]2CC[C@@]3(C)C(=CC[C@@H]4C(=O)O[C@@H]5CO[C@]6(C)OC(=O)/C(=C/C[C@@H]43)[C@H]56)C2)O[C@H](C)[C@H]1O[C@H]1C[C@H](OC)[C@@H](O[C@H]2C[C@H](OC)[C@H](O)[C@@H](C)O2)[C@H](C)O1 [ATRATOGLAUCOSIDE B] | – | – | – | – | > 4 µg/mL | EC50 (T-24): > 4 µg/mL; EC50 (Ca-Ski): > 4 µg/mL; EC50 (SiHa): > 4 µg/mL; EC50 (HT-3): > 4 µg/mL; EC50 [6]: > 4 µg/mL
6 | COc1cc(C(C)=O)ccc1O [APOCYNIN] | -19.8% | -22.6% | – | – | – | –
